# Source: PubChem BioAssay
# TDP2 absorb: human TDP2 enzyme inhibitors, primary screen, biochemical, epi absorbance, recombinant enzyme. inhibition, % at 12.8 µM. 0.34% of 370,000 active. T5PNP hydrolysis, p-nitrophenol absorbance 415 nm;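 active = inhibition above the mean of all tested compounds plus 3 SD, set per campaign, cut at about 25% in these data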;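 also: 0% = DMSO with enzyme and 100% = buffer with substrate but no TDP2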
#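 Test system: Human TDP2 enzyme | Reagent: 5 mM T5PNP | Compound dosing: 12.8 µM single point, 1% DMSO | Incubation: Enzyme reaction with compound for 2 h at 37 °C | Technique: p-Nitrophenol epi absorbance | Read-out: % inhibition relative to enzyme-containing and enzyme-free wells | Benchmarks: High control without enzyme, low control DMSO plus TDP2 | Replicates: Singlicate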
# MBD2 inh: inhibitors of MBD2 binding to methylated DNA, primary screen, biochemical, TR-FRET, DNA-binding domain, human; Methyl-CpG-binding domain protein 2 (Homo sapiens), Q9UBB5; MBD2 binding to methylated oligonucleotide; inhibition, % at 4.4 µM; 0.31% of 370,000 active; AID 686964, 2013; in the data active = inhibition above about 13%
# Target sequence (Q9UBB5 whole entry, looked up, the tested form may be a part): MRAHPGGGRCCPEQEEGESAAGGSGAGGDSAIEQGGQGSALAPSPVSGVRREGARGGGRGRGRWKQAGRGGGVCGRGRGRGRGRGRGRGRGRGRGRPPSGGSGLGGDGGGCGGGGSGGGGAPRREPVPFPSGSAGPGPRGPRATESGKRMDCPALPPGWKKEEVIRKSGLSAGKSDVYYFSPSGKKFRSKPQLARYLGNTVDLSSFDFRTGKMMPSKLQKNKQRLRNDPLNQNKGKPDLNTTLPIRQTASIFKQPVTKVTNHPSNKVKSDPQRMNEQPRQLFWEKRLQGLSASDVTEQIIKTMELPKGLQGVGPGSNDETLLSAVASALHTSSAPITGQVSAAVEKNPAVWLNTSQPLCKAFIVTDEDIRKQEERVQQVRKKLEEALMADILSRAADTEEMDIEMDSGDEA
# CASP6 VEID inh: human caspase-6 inhibitors, primary screen, biochemical, VEID-R110 fluorescence, single point, set 2; purified caspase-6, Z-VEID-R110 cleavage fluorescence; inhibition, % at 12.5 µM; 0.53% of 350,000 active; AID 686996, 2013;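 active = mean inhibition across replicates at least about 35%, with every replicate also reaching that limit, limit read from the data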;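 also: 0% = median of neutral control wells and 100% = no fluorescence left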
# UHRF1 MBD2 ctr: UHRF1 methylated DNA binding inhibitors, primary screen, counter-screen for MBD2 inhibitor project, biochemical, TR-FRET, human UHRF1, single concentration. UHRF1 binding to methylated oligo. inhibition, % at 4.4 µM. 0.75% of 370,000 active. AID 687016, 2013; in the data active = inhibition above about 21%;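 also: UHRF1 SRA domain binding a hemimethylated CpG hairpin DNA probe; 0% = median of test compound wells and 100% = reference inhibitor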
# LEDGF integ inh: blockers of LEDGF/p75-dependent integrase strand transfer – biochemical, TR-FRET, high throughput, primary screen. inhibition, % at 3.7 µM. AID 743269, 2014. 0.64% of 370,000 active. HIV-1 integrase (with human LEDGF/p75). TR-FRET IN-LEDGF/p75 DNA integration, Eu/Cy5;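 active = inhibition above the screen-wide mean plus 3 SD, cut at about 13% in these data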;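 also: signal is the Cy5 over europium emission ratio at 671 and 618 nm; 0% = plate median of compound wells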
# NSD2 HMT inh: NSD2 histone methyltransferase inhibitors, primary screen, biochemical, AlphaScreen, single concentration, set 2. NSD2 peptide methylation, 120 min. inhibition, % at 12.5 µM. Histone-lysine N-methyltransferase NSD2 (Homo sapiens), O96028. 0.54% of 310,000 active; in the data active = inhibition above about 50%
# AlphaScreen art: AlphaScreen signal interference with preloaded methylated product, dose response, artefact control for NSD2 inhibitor project, biochemical, cherry-picked samples; AID 1053174, 2014; AlphaScreen artifact counterscreen, preloaded methylated H4 peptide; 9.4% of 1,500 active; shares compounds with NSD2 HMT inh; AC35, µM (top dose mostly 10 µM), for the others: top-dose activity change, negative = signal loss; call rule not given here
# Active calls of the source: *; nt = no result shown. Hits are enriched below; roughly 1.9% of the tested compounds scored in any of these assays.
SMILES,TDP2 absorb,MBD2 inh,CASP6 VEID inh,UHRF1 MBD2 ctr,LEDGF integ inh,NSD2 HMT inh,AlphaScreen art
Cc1cc2nn(-c3cccc4ccccc34)nc2cc1NC(=O)c1cccs1,3,9,-2,5,-1,126*,-3%
Oc1ccccc1/C=N/Nc1cc(N2CCCC2)nc(N2CCCC2)n1,-5,3,nt,-5,-3,54*,-14%
O=C(C[C@H]1C=C[C@@H](NS(=O)(=O)c2cccc(F)c2)[C@@H](CO)O1)NCc1ccc2c(c1)OCO2,nt,nt,-1,nt,nt,nt,nt
Cc1cc(C)cc(NC(=O)C2C3C=CC4(O3)C2C(=O)N(CCCN2CCCC2)C4C(=O)NC2CCCC(C)C2C)c1 (configuration not stated),2,1,-9,-2,2,50*,3%
CC1=NN(c2ccccc2)C(=O)/C1=C\c1cc(C)n(-c2ccccc2)c1C,0,-2,-2,-3,-1,3,nt
Oc1ccc(C2=Nn3c(nnc3-c3ccco3)SC2)cc1O,-11,0,nt,-1,4,62*,-23%
COc1ccc(OC)c(C(=O)Nc2c(O)ccc3ccccc23)c1,2,-5,1,3,-1,52*,2%
Cn1c(=O)c2c(nc(CN3CCC(C(N)=O)CC3)n2Cc2ccccc2Cl)n(C)c1=O,5,1,nt,2,2,65*,-5%
Nc1nc(Nc2ccccc2F)nc(NCCO)c1[N+](=O)[O-],7,0,1,1,2,60*,1%
CCCNC(=O)Nc1ccc2c(c1)C(=O)N(C)C[C@H](OC)[C@H](C)CN(S(C)(=O)=O)[C@@H](C)CO2,nt,nt,1,nt,nt,nt,nt
CCCC#Cc1cnc2c(c1)C(=O)N([C@H](C)CO)C[C@@H](C)[C@H](CN(C)C(=O)c1ccc3c(c1)OCO3)O2,nt,nt,1,nt,nt,nt,nt
CC(C)(SC(=S)N1CCCCCC1)C(=O)O,8,-1,-2,2,0,1,nt
Cc1cccc(OCCC(=O)NNC(=O)Cn2nc(C)cc2C)c1,-8,1,2,0,4,-2,nt
O=C1CC(C(=O)N2CCc3ccccc32)CN1c1ccccc1 (configuration not stated),10,-2,0,-2,2,80*,-2%
CC1=NOC(=O)/C1=C\c1ccc(-c2ccccc2Br)o1,22,-1,15,0,7,69*,-12%
CCOc1ccc2nc(SCC(=O)N(CC(C)C)c3c(N)n(CC(C)C)c(=O)[nH]c3=O)[nH]c2c1,-2,-1,2,-2,-2,1,nt
CN1CCCCN2[C@H](CO)[C@H](c3ccc(-c4cccnc4)cc3)[C@H]2C1,nt,nt,3,nt,nt,nt,nt
O=[N+]([O-])c1ccc(-[n+]2nc(-c3ccccc3)nn2-c2ccccc2)cc1,8,5,7,12,-5,81*,0.91µM*
CO[C@H]1CN(C)C(=O)c2ccc(NC(C)=O)cc2OC[C@@H](C)N(Cc2ccccc2F)C[C@@H]1C,nt,nt,-2,nt,nt,nt,nt
Nc1nc(COC(=O)c2ccco2)nc(Nc2ccccc2)n1,-6,2,1,3,-4,53*,-3%
Cc1cc(OCC(=O)Nc2ccccc2N2CCCCC2)ccc1C(C)C,7,-4,-4,-3,4,77*,-1%
CO[C@@H]1CN(C)C(=O)c2ccc(NC(=O)Cc3ccccc3)cc2OC[C@@H](C)N(C)C[C@@H]1C,nt,nt,1,nt,nt,nt,nt
CCN(CC)c1cc2c(c3c1ccn3C)C1CCC2O1 (configuration not stated),13,-4,nt,-3,-1,nt,nt
Cc1ccc(-c2csc(NC(=O)c3ccc(F)cc3)c2C(=O)O)cc1,6,0,0,2,7,-2,nt
